From ChEMBL document CHEMBL4196055, “Synthesis and biological evaluation of α-santonin derivatives as anti-hepatoma agents” (Eur J Med Chem, 2018)

Legend:
QGY-7703 [1] = experiment: Induction of apoptosis in human QGY7703 cells assessed as necrotic cells at 15 uM after 24 hrs by Annexin-V FITC/propidium iodide staining based flow cytometric analysis (reference value: 0.6 to 0.7%); type: functional
In short: (§1)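 Assay in QGY-7703 cells kept in RPMI 1640 with 10% FBS. Seeded at 5 × 10^5 cells/well for 24 h, then treated for 24 h with 5, 10 or 15 μM compound, DMSO as control. Annexin V-FITC/PI staining for 15 min at room temperature in the dark, then immediate flow cytometry to count the apoptotic fractions.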

QGY-7703 [2] = experiment: Induction of apoptosis in human QGY7703 cells assessed as early apoptotic cells at 10 uM after 24 hrs by Annexin-V FITC/propidium iodide staining based flow cytometric analysis (reference value: 0.8 to 1%); type: functional; in short: as §1
QGY-7703 [3] = experiment: Induction of apoptosis in human QGY7703 cells assessed as late apoptotic cells at 15 uM after 24 hrs by Annexin-V FITC/propidium iodide staining based flow cytometric analysis (reference value: 4.1 to 4.3%); type: functional; in short: as §1
QGY-7703 [4] = experiment: Induction of apoptosis in human QGY7703 cells assessed as early apoptotic cells at 5 uM after 24 hrs by Annexin-V FITC/propidium iodide staining based flow cytometric analysis (reference value: 0.8 to 1%); type: functional; in short: as §1
QGY-7703 [5] = experiment: Induction of apoptosis in human QGY7703 cells assessed as late apoptotic cells at 5 uM after 24 hrs by Annexin-V FITC/propidium iodide staining based flow cytometric analysis (reference value: 4.1 to 4.3%); type: functional; in short: as §1
QGY-7703 [6] = experiment: Induction of apoptosis in human QGY7703 cells assessed as increase in cleaved PARP level after 24 hrs by Western blot analysis; type: functional, cell-based
In short: (§2)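 QGY-7703 cells subcultured for 24 h, then given compound for 24 h, with DMSO as control. Lysates in buffer with protease inhibitors, protein measured by BCA, equal amounts run on 10% SDS-PAGE and moved to PVDF. Blocked in 5% milk, probed overnight at 4 °C for PARP, cleaved caspase 3, pro-caspase 3 and pro-caspase 9 (1:1000), with GAPDH loading control. IRDye secondaries, densitometry reported as grayscale values.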

QGY-7703 [7] = experiment: Induction of apoptosis in human QGY7703 cells assessed as viable cells at 10 uM after 24 hrs by Annexin-V FITC/propidium iodide staining based flow cytometric analysis (reference value: 94.2 to 94.3%); type: functional; conditions: QGY-7703, 24 h, read-out: Activity; in short: as §1
QGY-7703 [8] = experiment: Induction of apoptosis in human QGY7703 cells assessed as viable cells at 15 uM after 24 hrs by Annexin-V FITC/propidium iodide staining based flow cytometric analysis (reference value: 94.2 to 94.3%); type: functional; conditions: QGY-7703, 24 h, read-out: Activity; in short: as §1
QGY-7703 [9] = experiment: Induction of apoptosis in human QGY7703 cells assessed as decrease in pro-caspase 9 level after 24 hrs by Western blot analysis; type: functional, cell-based; in short: as §2
[10] = Antiproliferative activity against human QSG7701 cells after 24 hrs by CCK-8 assay; type: cell-based; conditions: QSG7701, 24 h
In short: (§3)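 Cells in 10% FBS medium with penicillin/streptomycin at 37 °C, 5% CO2; HepG-2 in DMEM, QGY-7703, SMMC-7721 and QSG-7701 in RPMI 1640. Seeded 2 × 10^5 cells/well, grown 24 h, then exposed to five concentrations of compound or 1% DMSO vehicle for 24 h. CCK-8 added for 1 h, absorbance read at 450 nm; IC50 derived from the 5-dose data.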

QGY-7703 [11] = experiment: Induction of apoptosis in human QGY7703 cells assessed as necrotic cells at 5 uM after 24 hrs by Annexin-V FITC/propidium iodide staining based flow cytometric analysis (reference value: 0.6 to 0.7%); type: functional; in short: as §1
HepG2 [12] = experiment: Antiproliferative activity against human HepG2 cells at 10 uM after 24 hrs by CCK-8 assay relative to control; type: functional
In short: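 HepG-2 grown in DMEM with 10% FBS and penicillin/streptomycin (37 °C, 5% CO2). Seeded 2 × 10^5 cells/well for 24 h, then given a single 10 μM dose or 1% DMSO vehicle for 24 h. CCK-8 reagent for 1 h, A450 read, and percent inhibition calculated against untreated control cells.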

QGY-7703 [13] = experiment: Antiproliferative activity against human QGY7703 cells after 24 hrs by CCK-8 assay; type: functional, cell-based; conditions: QGY-7703, 24 h; in short: as §3
QGY-7703 [14] = experiment: Induction of apoptosis in human QGY7703 cells assessed as increase in cleaved caspase 3 level after 24 hrs by Western blot analysis; type: functional, cell-based; in short: as §2
SMMC-7721 = experiment: Antiproliferative activity against human SMMC7721 cells after 24 hrs by CCK-8 assay; type: functional, cell-based; conditions: SMMC-7721, 24 h; in short: as §3
QGY-7703 [15] = experiment: Induction of apoptosis in human QGY7703 cells assessed as viable cells at 5 uM after 24 hrs by Annexin-V FITC/propidium iodide staining based flow cytometric analysis (reference value: 94.2 to 94.3%); type: functional; conditions: QGY-7703, 24 h, read-out: Activity; in short: as §1
QGY-7703 [16] = experiment: Induction of apoptosis in human QGY7703 cells assessed as late apoptotic cells at 10 uM after 24 hrs by Annexin-V FITC/propidium iodide staining based flow cytometric analysis (reference value: 4.1 to 4.3%); type: functional; in short: as §1
QGY-7703 [17] = experiment: Induction of apoptosis in human QGY7703 cells assessed as early apoptotic cells at 15 uM after 24 hrs by Annexin-V FITC/propidium iodide staining based flow cytometric analysis (reference value: 0.8 to 1%); type: functional; in short: as §1
QGY-7703 [18] = experiment: Induction of apoptosis in human QGY7703 cells assessed as necrotic cells at 10 uM after 24 hrs by Annexin-V FITC/propidium iodide staining based flow cytometric analysis (reference value: 0.6 to 0.7%); type: functional; in short: as §1
HepG2 [19] = experiment: Antiproliferative activity against human HepG2 cells after 24 hrs by CCK-8 assay; type: functional, cell-based; conditions: HepG2, 24 h; in short: as §3

| SMILES | Activity (QGY-7703 [1]) [%] | Activity (QGY-7703 [2]) [%] | Activity (QGY-7703 [3]) [%] | Activity (QGY-7703 [4]) [%] | Activity (QGY-7703 [5]) [%] | Activity (QGY-7703 [6]) | viability at 10 µM (QGY-7703 [7]) [%] | viability at 15 µM (QGY-7703 [8]) [%] | Activity (QGY-7703 [9]) | IC50 [10] [µM] | Activity (QGY-7703 [11]) [%] | Activity (HepG2 [12]) [%] | IC50 (QGY-7703 [13]) [µM] | Activity (QGY-7703 [14]) | IC50 (SMMC-7721) [µM] | viability at 5 µM (QGY-7703 [15]) [%] | Activity (QGY-7703 [16]) [%] | Activity (QGY-7703 [17]) [%] | Activity (QGY-7703 [18]) [%] | IC50 (HepG2 [19]) [µM] |
| --- | --- | --- | --- | --- | --- | --- | --- | --- | --- | --- | --- | --- | --- | --- | --- | --- | --- | --- | --- | --- |
| C=C1C(=O)O[C@@H]2C3=C(C)[C@@H](OC(=O)c4ccc(Cl)cc4)CC3[C@](C)(OC(C)=O)CC[C@@H]12 (stereo not given in full) | 0.6 | 15.5 | 63.4 | 20.6 | 1.7 | Dose-dependent effect | 63.6 | 11.6 | Dose-dependent effect | 46.9 | 0 | 72.69 | 10.1 | Dose-dependent effect | 4.24 | 77.7 | 20.6 | 24.4 | 0.3 | 7.1 |
| C=C1C(=O)O[C@@H]2C3=C(C)[C@@H](OC(=O)/C=C/c4ccc(Cl)cc4)CC3[C@](C)(OC(C)=O)CC[C@@H]12 (stereo not given in full) | 0.5 | 11.3 | 31.7 | 16.6 | 1.8 | Dose-dependent effect | 69.7 | 29.6 | Dose-dependent effect | > 100 | 0 | 62.92 | 3.06 | Dose-dependent effect | 4.08 | 81.6 | 18.8 | 38.1 | 0.2 | 7.51 |
